Reference: article PMC9299227 (Diabetes, Obesity & Metabolism, 2021)

Assays:
[1] = test system: Japanese participants with type 2 diabetes; test: Serum lipids; assay type: in vivo, human
[2] = test system: Japanese participants with type 2 diabetes; test: Body weight, change from baseline versus placebo; assay type: in vivo, human; conditions: P < .0001
How it was run: (§1)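 Randomized, participant- and investigator-blind, placebo-controlled trial. Adults aged 20-70 with T2D for ≥1 year and BMI 20-35 kg/m2; metformin or DPP-4 inhibitor withdrawn ≥28 days before dosing. Once-weekly SC abdominal-wall injections for 8 weeks, rotating four sites. Escalation: 5 mg fixed; 2.5→5→10 mg; 5→10→15 mg. Change from baseline by mixed-effects model (regimen fixed, participant random, day and regimen-by-day terms); LS means, 95% CI, P<.05.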

[3] = test system: Japanese participants with type 2 diabetes; test: HbA1c, change from baseline versus placebo; assay type: in vivo, human; conditions: for HbA1c, LS mean decrease from baseline versus placebo: P < .0001
How it was run: as §1

[4] = test system: Japanese participants with type 2 diabetes; test: Fasting plasma glucose, change from baseline versus placebo; assay type: in vivo, human; conditions: P < .0001
How it was run: as §1

[5] = Plasma tirzepatide pharmacokinetics, non-compartmental analysis; assay type: in vivo; conditions: human, sc, 5 mg
How it was run: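 Noncompartmental PK on plasma drug levels after weekly SC abdominal dosing at 5 mg for weeks 1-8. Sampling spanned one 168-h interval after the day 1 dose and up to 840 h after the last dose on day 50. Steady-state CL/F and Vz/F were estimated as extravascular parameters and summarized descriptively by dose level.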

[6] = test system: participants with T2D; conditions: 26 weeks, cited from earlier work
[7] = test system: Japanese participants with type 2 diabetes; test: Safety and tolerability; assay type: in vivo, human
[8] = test system: Japanese participants with type 2 diabetes; test: Seven-point self-monitored plasma glucose; assay type: in vivo, human; conditions: week 2 to week 8, all doses of tirzepatide
How it was run: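 Patients with T2D receive weekly SC injections of test compound (escalating to 5, 10 or 15 mg) or placebo into the abdominal wall for 8 weeks. Plasma glucose is self-monitored at seven time points across the day and profiled as an arithmetic mean at day 57. Change from baseline is analysed by mixed-effects model (regimen fixed, participant random) as LS means with 95% CI.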

[9] = test system: Japanese participants with type 2 diabetes; test: Meal intake and subjective appetite sensation; assay type: in vivo, human
How it was run: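 Once-weekly SC test compound (5, 10 or 15 mg groups, escalated) or placebo into the abdominal wall for 8 weeks. Standardized lunch and dinner are given and intake is recorded. Hunger, fullness, satiety and prospective food consumption are rated on a 100-mm VAS before and 4-5 h after the meal. Overall score is the mean of satiety, fullness, (100 − prospective consumption) and (100 − hunger).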

[10] = 5-mg group (5 mg weeks 1-8), SC once weekly, 8 weeks, N = 11
[11] = 10-mg group (2.5 mg weeks 1-2, 5 mg weeks 3-4, 10 mg weeks 5-8), SC once weekly, N = 12
[12] = 15-mg group (5 mg weeks 1-2, 10 mg weeks 3-6, 15 mg weeks 7-8), SC once weekly, N = 16

Which “Triglyceride postdose (week 8), mean (SD)” value (“Triglyceride postdose … (SD)” for short) ([1]; 5-mg group, predose (week 1) 204 (56) mg/dL) does the source give for CC[C@H](C)[C@H](NC(=O)[C@H](CC(C)C)NC(=O)[C@H](Cc1c[nH]c2ccccc12)NC(=O)[C@H](CCC(N)=O)NC(=O)[C@@H](NC(=O)[C@H](Cc1ccccc1)NC(=O)[C@H](C)NC(=O)[C@H](CCCCNC(=O)COCCOCCNC(=O)COCCOCCNC(=O)CC[C@H](NC(=O)CCCCCCCCCCCCCCCCCCC(=O)O)C(=O)O)NC(=O)[C@H](CCC(N)=O)NC(=O)[C@H](C)NC(=O)[C@@H](NC(=O)[C@H](CCCCN)NC(=O)[C@H](CC(=O)O)NC(=O)[C@H](CC(C)C)NC(=O)C(C)(C)NC(=O)[C@@H](NC(=O)[C@H](CO)NC(=O)[C@H](Cc1ccc(O)cc1)NC(=O)[C@H](CC(=O)O)NC(=O)[C@H](CO)NC(=O)[C@@H](NC(=O)[C@H](Cc1ccccc1)NC(=O)[C@@H](NC(=O)CNC(=O)[C@H](CCC(=O)O)NC(=O)C(C)(C)NC(=O)[C@@H](N)Cc1ccc(O)cc1)[C@@H](C)O)[C@@H](C)O)[C@@H](C)CC)[C@@H](C)CC)C(C)C)C(=O)N[C@@H](C)C(=O)NCC(=O)NCC(=O)N1CCC[C@H]1C(=O)N[C@@H](CO)C(=O)N[C@@H](CO)C(=O)NCC(=O)N[C@@H](C)C(=O)N1CCC[C@H]1C(=O)N1CCC[C@H]1C(=O)N1CCC[C@H]1C(=O)N[C@@H](CO)C(N)=O [tirzepatide] here?
The value was 161 (51) mg/dL.

What about the “Triglyceride postdose … (SD)” value ([1]; 10-mg group, predose (week 1) 172 (71) mg/dL) of the same molecule?
Its value is 122 (38) mg/dL.

And the “Triglyceride postdose … (SD)” value ([1]; 15-mg group, predose (week 1) 173 (121) mg/dL)?
Its value is 122 (55) mg/dL.

And the “Body weight, LS mean decrease from baseline (95% CI) versus placebo” value ([2]; week 8, 5-mg group)?
Its value is 3.4 (2.0‐4.8) kg.

What about the “Body weight, LS mean decrease from baseline (95% CI) versus placebo” value ([2]; week 8, 10-mg group) of the same molecule?
Its value is 5.0 (3.6‐6.5) kg.

And the “Body weight, LS mean decrease from baseline (95% CI) versus placebo” value ([2]; week 8, 15-mg group)?
Its value is 6.6 (5.3‐7.9) kg.

And the “HbA1c, LS mean decreases from baseline versus placebo, across treatment groups” value ([3]; 8 weeks, 95% CI 1.2%-1.9%, P < .0001 for all treatment groups)?
The value was “up to 1.6%”.

And the “HbA1c, LS mean decrease from baseline versus placebo” value ([3]; week 8, 5-mg group, 95% CI 0.8%-1.5%)?
The value was 1.1%.

What about the “HbA1c, LS mean decrease from baseline versus placebo” value ([3]; week 8, 10-mg group, 95% CI 0.9%-1.7%) of the same molecule?
Its value is 1.3%.

And the “HbA1c, LS mean decrease from baseline versus placebo” value ([3]; week 8, 15-mg group, 95% CI 1.2%-1.9%)?
The value was 1.6%.

What about the “Fasting plasma glucose, LS mean decrease from baseline versus placebo (95% CI)” value ([4]; week 8, 5-mg group) of the same molecule?
The value was 52.7 (35.9‐69.6) mg/dL.

And the “Fasting plasma glucose, LS mean decrease from baseline versus placebo (95% CI)” value ([4]; week 8, 10-mg group)?
The value was 69.1 (52.3‐85.9) mg/dL.

What about the “Fasting plasma glucose, LS mean decrease from baseline versus placebo (95% CI)” value ([4]; week 8, 15-mg group) of the same molecule?
Its value is 68.9 (53.2‐84.6) mg/dL.

And the Vd/F [5]?
The Vd/F was 5.27 L.

And the Body weight reduction ([6]; 5-, 10-, and 15-mg doses versus placebo)?
Its Body weight reduction is “significant, dose‐dependent reductions in body weight for the 5‐, 10‐, and 15‐mg doses of tirzepatide versus placebo”.

And the HbA1c reduction ([6]; doses 1, 5, 10, and 15 mg, versus placebo)?
Its HbA1c reduction is “significant dose‐dependent reductions in HbA1c at all doses (1, 5, 10, and 15 mg) versus placebo”.

What about the “Abdominal discomfort, treatment-emergent adverse event” value (shortened to “Abdominal discomfort”) [7, 10] of the same molecule?
The value was 0 n (%).

What about the “Abdominal distension, treatment-emergent adverse event” value (from here on “Abdominal distension”) [7, 10] of the same molecule?
The value was 3 (27.3) n (%).

And the “Blood triglycerides increased, treatment-emergent adverse event” value (“Blood triglycerides increased” for short) [7, 10]?
Its value is 0 n (%).

What about the “Constipation, treatment-emergent adverse event” value [7, 10] of the same molecule?
Its value is 0 n (%).

What about the “Decreased appetite, treatment-emergent adverse event” value (from here on “Decreased appetite”) [7, 10] of the same molecule?
Its value is 5 (45.5) n (%).

What about the “Diarrhea, treatment-emergent adverse event” value [7, 10] of the same molecule?
Its value is 0 n (%).

What about the “Dyspepsia, treatment-emergent adverse event” value [7, 10] of the same molecule?
Its value is 0 n (%).

What about the “Headache, treatment-emergent adverse event” value [7, 10] of the same molecule?
Its value is 0 n (%).

What about the “Lipase increased, treatment-emergent adverse event” value (shortened to “Lipase increased”) [7, 10] of the same molecule?
Its value is 0 n (%).

What about the “Nausea, treatment-emergent adverse event” value [7, 10] of the same molecule?
Its value is 1 (9.1) n (%).

And the “Viral upper respiratory tract infection, treatment-emergent adverse event” value [7, 10]?
The value was 1 (9.1) n (%).

What about the “Vomiting, treatment-emergent adverse event” value [7, 10] of the same molecule?
The value was 1 (9.1) n (%).

And the “White blood cell count increased, treatment-emergent adverse event” value (from here on “White blood cell count increased”) [7, 10]?
The value was 1 (9.1) n (%).

And the “Abdominal discomfort” value [7, 11]?
The value was 2 (16.7) n (%).

And the “Abdominal distension” value [7, 11]?
Its value is 1 (8.3) n (%).

What about the “Blood triglycerides increased” value [7, 11] of the same molecule?
Its value is 0 n (%).

What about the “Constipation, treatment-emergent adverse event” value [7, 11] of the same molecule?
The value was 8 (66.7) n (%).

And the “Decreased appetite” value [7, 11]?
Its value is 6 (50.0) n (%).

What about the “Diarrhea, treatment-emergent adverse event” value [7, 11] of the same molecule?
Its value is 3 (25.0) n (%).

What about the “Dyspepsia, treatment-emergent adverse event” value [7, 11] of the same molecule?
The value was 3 (25.0) n (%).

And the “Headache, treatment-emergent adverse event” value [7, 11]?
The value was 3 (25.0) n (%).

And the “Lipase increased” value [7, 11]?
The value was 1 (8.3) n (%).

And the “Nausea, treatment-emergent adverse event” value [7, 11]?
The value was 0 n (%).

What about the “Vomiting, treatment-emergent adverse event” value [7, 11] of the same molecule?
The value was 1 (8.3) n (%).

And the “White blood cell count increased” value [7, 11]?
Its value is 0 n (%).

What about the “Abdominal discomfort” value [7, 12] of the same molecule?
The value was 4 (25.0) n (%).

What about the “Abdominal distension” value [7, 12] of the same molecule?
The value was 0 n (%).

And the “Blood triglycerides increased” value [7, 12]?
The value was 1 (6.3) n (%).

And the “Constipation, treatment-emergent adverse event” value [7, 12]?
The value was 8 (50.0) n (%).

What about the “Decreased appetite” value [7, 12] of the same molecule?
Its value is 10 (62.5) n (%).

What about the “Diarrhea, treatment-emergent adverse event” value [7, 12] of the same molecule?
The value was 5 (31.3) n (%).

What about the “Dyspepsia, treatment-emergent adverse event” value [7, 12] of the same molecule?
The value was 0 n (%).

And the “Headache, treatment-emergent adverse event” value [7, 12]?
The value was 1 (6.3) n (%).

What about the “Lipase increased” value [7, 12] of the same molecule?
The value was 2 (12.5) n (%).

And the “Nausea, treatment-emergent adverse event” value [7, 12]?
The value was 2 (12.5) n (%).

And the “Vomiting, treatment-emergent adverse event” value [7, 12]?
The value was 2 (12.5) n (%).

And the “White blood cell count increased” value [7, 12]?
The value was 1 (6.3) n (%).

And the Tolerability ([7]; all tirzepatide doses (5-, 10-, 15-mg groups), SC once weekly, 8 weeks)?
The Tolerability was “all tirzepatide doses were well tolerated”.

What about the “Severe hypoglycemia or nocturnal hypoglycemia events” value ([7]; all treatment groups, 8 weeks) of the same molecule?
The value was “No severe hypoglycemia or nocturnal hypoglycemia events were reported”.

What about the “Injection-site or hypersensitivity AEs” value ([7]; all treatment groups, SC abdominal wall, 8 weeks) of the same molecule?
Its value is “No injection‐site or hypersensitivity AEs were reported”.

What about the “Deaths or serious AEs” value ([7]; all treatment groups, SC once weekly, 8 weeks) of the same molecule?
The value was “No deaths or serious AEs occurred during the study”.

And the “Systolic and diastolic blood pressure, mean predose” value ([7]; participants treated with tirzepatide (Figure S3))?
Its value is “no significant changes in blood pressure”.

What about the “Seven-point SMPG daily profile compared with placebo” value [8] of the same molecule?
Its value is “improved overall daily SMPG profiles compared with placebo”.

And the Overall appetite score ([9]; average of four VAS scores, among treatment groups (Figure S5))?
Its Overall appetite score is “overall appetite score was not different among the treatment groups”.

And the “Hunger and fullness scores, visual analog scale, compared with placebo” value ([9]; lunch and dinner, all tirzepatide dose levels (Figure S5))?
The value was “numerically decreased hunger and fullness scores”.

And the “Percentage of meal intake compared with placebo” value ([9]; week 8, standardized meals (Figure S4))?
The value was “dose‐dependent decrease in the percentage of meal intake compared with placebo”.
